Source: PubChem (Broad Institute)
Only some compounds are listed: those with a hit (about 3.1% of all), similar ones and a draw of the others.
Ecoli rRNA inh – inhibits bacterial ribosomal RNA function over humanized ribosomes | E. coli WT GFP vs humanized-ribosome RFP mutants, fluorescence, 24 h; stronger effect = lower value; DMSO median 0, no signal -100 | GFP signal change (wild-type ribosome), % (no concentration beside the values) | AID 720706 | hit rate 1.6% among 350,000;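 active = significant combined selectivity score with lowered wild-type GFP, culture density cut under 30%, mutant RFP and density less affected; inactive = any of these conditions unmet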
DENV2 CPE – DENV2-induced cell death inhibition | DENV2-infected cells, cytopathic effect rescue, plate reader | AID 651640 | hit rate 1.7% among 350,000 | CPE inhibition, % at 9.99 µM; in the data active = CPE inhibition above about 20%, passing the limit was not always enough; inconclusive = no clear call, values can overlap the other calls; tested in BHK-21 cells;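 note: 0% = median of neutral control wells and 100% = median of positive control wells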
Cneo AK release – causes C. neoformans cell lysis. adenylate kinase release luminescence, 4 h; normalised: neutral wells 0, clomiphene wells 100. lysis activity, % at 15 µM. hit rate 0.2% among 360,000. AID 651654;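 active = mean lysis activity across replicates of at least 80%, whatever share of replicates individually reach that level; inactive = mean lysis activity below 80%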
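Signal: Adenylate kinase release luminescence | Assay system: Log-phase Cryptococcus neoformans yeast cells | Input: Cells at 5 × 10^6 per mL | Buffer or medium: Fresh YPD growth medium | Compound: Single dose | Schedule: Static 4 h at 37 °C with compound, 1 h detection | Controls: Clomiphene | Read-out: Luminescence rise reflecting yeast cell lysis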
E-selectin induc – E-selectin induction on HUVECs; HUVEC E-selectin immunofluorescence imaging; normalized: neutral wells 0, TNF-alpha wells 100; activation, % at 7.58 µM; hit rate 0.37% among 260,000;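 active = mean E-selectin-positive cell signal at least 10% of the positive control, reached in at least 60% of replicates, without over 20% cell loss; inconclusive = no rule given, readout overlaps actives, possibly toxicity-flagged; inactive = the rest, including those meeting only one limit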
Target sequence (P16581 whole entry, looked up): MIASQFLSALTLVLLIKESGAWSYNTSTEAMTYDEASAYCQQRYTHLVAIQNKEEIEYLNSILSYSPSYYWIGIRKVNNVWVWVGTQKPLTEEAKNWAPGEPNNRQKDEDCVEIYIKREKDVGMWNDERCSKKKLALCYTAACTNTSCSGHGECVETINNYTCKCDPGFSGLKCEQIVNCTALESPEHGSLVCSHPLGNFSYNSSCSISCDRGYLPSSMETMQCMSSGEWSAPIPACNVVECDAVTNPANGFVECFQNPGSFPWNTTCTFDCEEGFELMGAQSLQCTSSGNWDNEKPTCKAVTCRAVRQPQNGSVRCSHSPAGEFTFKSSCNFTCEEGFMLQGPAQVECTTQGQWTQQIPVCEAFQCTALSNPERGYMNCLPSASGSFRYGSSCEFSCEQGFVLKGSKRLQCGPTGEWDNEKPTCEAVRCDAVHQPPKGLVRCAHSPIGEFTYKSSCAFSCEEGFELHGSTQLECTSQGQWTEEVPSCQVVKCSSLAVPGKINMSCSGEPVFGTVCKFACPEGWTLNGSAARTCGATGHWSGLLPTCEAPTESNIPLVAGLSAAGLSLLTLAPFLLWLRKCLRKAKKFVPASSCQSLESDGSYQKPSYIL
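Test system – human umbilical vein endothelial cells (HUVEC), E-selectin induction · Input – 3,000 HUVEC seeded per well · Buffer or medium – EGM-2, gelatin · Compound dosing – single-point compound dose · Detection – immunofluorescence imaging · Measure – percent E-selectin-positive cells · Controls – TNF-alpha high, DMSO low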
miR122 inh – blocks miR-122 activity in Huh7 sensor cells; Huh7 miR-122 Renilla luciferase sensor, 48 h; neutral wells = 0, positive control = 100; activation (reporter increase), % at 12.5 µM; hit rate 0.3% among 340,000; AID 602342;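 active = mean replicate activation score at least 90 and every replicate individually at or above 90; inconclusive = only one of the two criteria met; inactive = neither criterion met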;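 note: higher luciferase means less miR-122 activity so hits act as miR-122 inhibitors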
The depositor's hits bear a star; ? = inconclusive; . = not tested or not shown; ! = not confirmed by another sample; [ ] = remark or other dose.

SMILES	Ecoli rRNA inh	DENV2 CPE	Cneo AK release	E-selectin induc	miR122 inh
O=C(Nc1ccc(Cl)cc1)N[C@@H]1CC[C@@H](CCNS(=O)(=O)c2ccccc2F)O[C@H]1CO	-8	2	-2	1	.
C[C@@H]1CN([C@H](C)CO)C(=O)c2cccc(NC(=O)c3ccc(-c4nccs4)cc3)c2O[C@@H]1CN(C)Cc1ccc(Oc2ccccc2)cc1	4	4	-1	4	-4[16.7 µM]
COc1ccc(CN(C)C[C@H]2Oc3c(NC(=O)c4ccc(-c5nccs5)cc4)cccc3C(=O)N([C@@H](C)CO)C[C@@H]2C)cc1	-10	22*	-1	.	35[16.7 µM]
COc1cccc(NC(=O)N2[C@@H]3CNC[C@H]2C3c2ccc(-c3cccnc3)cc2)c1 (stereo partly drawn)	1	22*!	.	0	.
CCCCn1c(=N)n(CC(=O)c2ccc(OC)cc2)c2ccccc21	-43*	-3	.	.	.
Cc1ccc(CN2C(=O)CCC2(C)c2nnnn2Cc2ccccc2)cc1 (stereo not drawn)	1	?	.	4	.
C[C@H](CO)N1C[C@H](C)[C@@H](CN(C)C(=O)C2CC2)Oc2cc(C3=CCCC3)ccc2S1(=O)=O	0	.	.	0	27[16.7 µM]
Fc1cnc(N2CCc3ccccc32)nc1N1CCc2ccccc21	.	.	7	.	3
Cc1noc(C)c1NC(=O)Nc1ccc2c(c1)C(=O)N([C@H](C)CO)C[C@@H](C)[C@H](CN(C)Cc1ccc(Cl)c(Cl)c1)O2	-5	-3	0	-5	-5[16.7 µM]
CC1=NN(c2ccccc2)C(=O)C1N=Nc1ccc(N)cc1 (stereo not drawn)	.	.	0	.	-6
CO[C@H]1CN(C)C(=O)c2cc(NS(=O)(=O)CC(F)(F)F)ccc2OC[C@H](C)N(Cc2cccnc2)C[C@@H]1C	-1	37*	103*	0	.
Cc1ccc(S(=O)(=O)N(C)C[C@H]2Oc3ccc(NC(=O)CCCN(C)C)cc3C(=O)N([C@H](C)CO)C[C@H]2C)cc1	-2	3	53	282*	-2[16.7 µM]
Cc1c(C(=O)O)cccc1-n1c(C)cc(/C=C(/C#N)C(=O)NCc2ccccc2)c1C	-13	12	.	83*	-5
Oc1[nH]c2ccccc2c1N=NC(=S)NCC1CCCO1 (stereo not drawn)	-19	12	.	.	.
C[C@@H]1CN([C@H](C)CO)C(=O)c2cc(C3=CCCCC3)cnc2O[C@H]1CN(C)C(=O)Nc1cccc(F)c1	-2	19	0	0	36[16.7 µM]
CO[C@@H]1CN(C)C(=O)c2ccc(NC(=O)c3cnccn3)cc2OC[C@@H](C)N(CC2CC2)C[C@@H]1C	0	-5	.	0	.
Cc1[nH][nH]c(=O)c1C(c1c(C)[nH][nH]c1=O)c1cn(Cc2ccc(Cl)c(Cl)c2)c2ccccc12	-30*	-4	-2	.	5
O=C(Cc1cccc(C(F)(F)F)c1)Nc1ccc(S(=O)(=O)N2CCCC2)cc1	-1	79*	1	1	33
CCNC(=O)C[C@@H]1CC[C@@H]2[C@H](COc3ccc(NC(=O)c4ccc(F)c(F)c4)cc3C(=O)N2C)O1	1	90*	1	0	10[16.7 µM]
Cc1noc(C)c1NC(=O)N(C)C[C@H]1OCCCC[C@H](C)Oc2ccc(NS(C)(=O)=O)cc2C(=O)N([C@@H](C)CO)C[C@H]1C	2	?	49	4	29[16.7 µM]
C[C@H]1CN([C@@H](C)CO)C(=O)CCCn2nncc2CO[C@H]1CN(C)Cc1ccc(Cl)c(Cl)c1	-8	3	0	0	-1[16.7 µM]
COc1cccc(-c2ccc3c(c2)O[C@@H](CN(C)Cc2ccncc2)[C@@H](C)CN([C@H](C)CO)S3(=O)=O)c1	-18	-3	-3	1	-10[16.7 µM]
C[C@H](CO)N1C[C@H](C)[C@@H](CN(C)C(=O)NC2CCCCC2)Oc2c(NC(=O)Nc3ccc(C(F)(F)F)cc3)cccc2C1=O	4	29*!	-4	0	13[16.7 µM]
COc1ccc(C2(C)CC(C)(C)Nc3ccccc32)cc1 (stereo not drawn)	-29*	26*	-1	.	-3
CC(OC(=O)c1ccc(NC(=O)CC#N)cc1)C(=O)Nc1ccc2c(c1)OCCO2 (stereo not drawn)	6	-3	.	-2	.
SMILES	Ecoli rRNA inh	DENV2 CPE	Cneo AK release	E-selectin induc	miR122 inh
C[C@@H]1CN([C@H](C)CO)S(=O)(=O)c2ccc(Br)cc2O[C@@H]1CN(C)C(=O)C1CC1	0	-3	2	.	-8[16.7 µM]
O=C(c1ccc(F)cc1)N1CCCC(c2nc(-c3ccncc3)no2)C1 (stereo not drawn)	-2	-6	-2	0	.
COC(=O)[C@H]1[C@H](CO)[C@H]2Cn3c(ccc(C4=CCCCC4)c3=O)[C@H]2N1Cc1cccnc1	-3	26*	.	0	.
Cc1ccc(Cn2nnnc2CN2CCC(O)(c3ccc(F)cc3)CC2)cc1	-27*	-7	2	.	-9
CC=Cc1ccc2n(c1=O)C[C@@H]1[C@@H](CO)[C@H](C(=O)NCCOC)[C@H]2N1Cc1ccccc1OC (mixture of isomers)	3	-12	.	0	.
COc1cc(OC)c(C(=O)OCC(=O)N(Cc2ccccc2)C(C)(C)C)cc1OC	-30*	6	.	0	.
CCNC(=O)c1cc2c(c(-c3cccc(-c4cccc(F)c4)c3)n1)[C@@H](CCO)N([S@](=O)C(C)(C)C)C2	-12	-1	67	0	.
Cc1noc(C)c1S(=O)(=O)Nc1ccc2c(c1)C(=O)N([C@@H](C)CO)C[C@H](C)[C@H](CN(C)Cc1ccc3c(c1)OCO3)O2	-1	32*	-2	401*	-19[16.7 µM]
COc1cccc(OC)c1C(=O)Nc1cc2c(cc1N1CCOCC1)n(C)c(=O)n2C	-5	-5	-2	.	3
NC(=O)c1nsc(C(=O)N(c2ccccc2F)C(C(=O)NCc2ccc(F)cc2)c2ccc(O)cc2)c1N (stereo not drawn)	-40*	-1	0	.	0
CCOc1ccccc1N(C(=O)Nc1ccc(Cl)cc1)C1=NCCS1	-21*	3	-5	.	-5
CCOc1ccc(NC(=O)CNC(=O)c2ccc(OC)cc2)cc1	11	-7	.	73*	.
COCC(=O)Nc1ccc2c(c1)[C@H]1C[C@H](CC(=O)NCCN3CCCCC3)O[C@H](CO)[C@H]1O2	4	4	2	0	0[16.7 µM]
COc1ccc(-c2c(C(=O)c3ccccc3)[nH]c(N)c2C(N)=O)cc1OC	7	?	.	0	.
O=C(NCCN1CCCC1)C1CCC(=O)N(CCCN2CCOCC2)C1 (stereo not drawn)	16	35*	-2	0	.
COc1cc(C)c(Cl)c(C)c1S(=O)(=O)NCc1cccnc1	.	.	1	.	121*
CN1\C(=C/C=C/C=C/C=[N+](C)C)C(C)(C)c2ccccc21	11	3	.	188*	.
CO[C@@H]1CN(C)C(=O)c2ccc(NS(=O)(=O)CC(F)(F)F)cc2OC[C@@H](C)N(C)C[C@@H]1C	-2	11	0	0	.
